# Screens (PubChem)
# DDE Tn6 FP inh: disrupts Tn6 cyclic peptide binding to fibrin D-Dimer-E complex; Fibrin DD(E) TRITC-Tn6 fluorescence polarization displacement; 370,000 tested, 0.21% active; P02675; inhibition, % at 8.3 µM;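 active = inhibition above a per-campaign cutoff: mean of compounds within control limits plus 3 SD, cut at about 15% in these data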;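 also: 0% = median of all compound wells on the plate and 100% = blocking peptide control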
# CAL PDZ FP-1: inhibitors of human CAL PDZ peptide binding. Q9HD26. purified CAL PDZ, TMR-peptide fluorescence polarization, 1 h. inhibition, % at 24.9 µM. 300,000 tested, 0.92% active;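 active = mean inhibition of at least 30% with at least half of replicates also reaching 30%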;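 also: 0% = DMSO neutral control and 100% = excess unlabeled competitor peptide PRC23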
# GRK2 aptamer HTS: inhibitors of human GRK2 displacing RNA aptamer. inhibition of aptamer binding, % at 10 µM. P25098. bead flow cytometry, FAM-aptamer displacement from GRK2. 330,000 tested, 0.59% active. AID 488847;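 active = inhibition of aptamer binding above 40%, roughly 3 SD of noise, on plates passing a quality check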;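 also: median bead fluorescence of bound FAM aptamer so fluorescent compounds give negative values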
# Target sequence (P25098 whole entry, looked up): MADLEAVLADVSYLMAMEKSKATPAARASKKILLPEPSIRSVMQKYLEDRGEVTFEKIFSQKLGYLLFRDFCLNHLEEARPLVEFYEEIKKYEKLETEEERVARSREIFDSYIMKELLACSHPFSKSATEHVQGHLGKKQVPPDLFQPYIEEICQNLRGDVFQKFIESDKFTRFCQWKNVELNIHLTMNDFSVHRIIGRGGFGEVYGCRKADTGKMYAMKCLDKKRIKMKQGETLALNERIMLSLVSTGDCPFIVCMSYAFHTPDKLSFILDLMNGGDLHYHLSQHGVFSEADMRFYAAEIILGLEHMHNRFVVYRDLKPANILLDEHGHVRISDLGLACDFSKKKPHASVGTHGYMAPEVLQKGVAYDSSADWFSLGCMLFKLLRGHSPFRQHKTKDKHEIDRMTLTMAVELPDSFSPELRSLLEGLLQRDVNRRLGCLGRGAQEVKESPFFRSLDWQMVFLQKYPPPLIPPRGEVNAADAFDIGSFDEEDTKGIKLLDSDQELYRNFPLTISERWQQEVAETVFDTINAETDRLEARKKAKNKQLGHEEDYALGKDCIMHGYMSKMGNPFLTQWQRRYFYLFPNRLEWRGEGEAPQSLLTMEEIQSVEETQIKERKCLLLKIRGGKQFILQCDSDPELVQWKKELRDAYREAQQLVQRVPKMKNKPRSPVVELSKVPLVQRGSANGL
# ARNT-TACC3 inh: ARNT/TACC3 interaction disruption; AlphaScreen His-ARNT PAS-B/GST-TACC3 binding, luminescence; TACC3 fragment carries E629A point mutation; inhibition, % at 9.99 µM; 390,000 tested, 0.66% active; AID 623870; Q9Y6A5;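 active = mean inhibition of replicates at least 50% and at least half of replicates each reaching 50%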;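 also: 0% = complete ARNT plus TACC3 wells and 100% = ARNT alone without TACC3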
# CAL PDZ FP-2: human CAL PDZ-peptide interaction inhibition; inhibition, % at 20 µM; purified CAL PDZ, TMR-peptide fluorescence polarization, 1 h; 330,000 tested, 0.02% active; AID 504414;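 active = highest replicate inhibition of at least 40%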;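 also: plate controls were DMSO neutral control wells for no effect and unlabeled competitor peptide control wells for full effect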
#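 Read-out basis: mP drop reported as inhibition | Assay system: Tagged CAL PDZ protein CerCALP, purified | Benchmarks: Unlabelled peptide for full inhibition, DMSO wells as neutral | Schedule: 1 h incubation at room temperature before polarization reading | Buffer or medium: Sodium phosphate/NaCl buffer pH 7.4 with TCEP, IgG, Thesit | Doses: Single point, 20 µM | Measured by: Fluorescence polarization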
# DDE Tn7 FP inh: inhibitors of Tn7 peptide binding to human fibrin DD(E); P02675; FP displacement of FITC-Tn7 peptide from fibrin DD(E); 0% = median of compound wells per plate; inhibition, % at 8.3 µM; 370,000 tested, 0.13% active; AID 720508;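 active = inhibition above the mean of compounds falling within the control limits plus 3 SD of them, cut at about 14% in these data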;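 also: 0% = plate median of compound wells and 100% = 10 µM Aha-Tn7 peptide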
#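 Test system: human clot-derived fibrin DD(E) complex / Quantity: 2 µM final DD(E) protein / Incubation: 10 min plus 3 h, room temperature / Measured by: fluorescence polarization / Benchmarks: high control of 10 µM Aha-Tn7 peptide / Replicates: singlicate testing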
# GRK2 inh confirm: human GRK2 inhibition confirmation, cherry pick 1 | bead-bound GRK2, FAM-aptamer displacement, flow cytometry | shares compounds with GRK2 aptamer HTS | 2,000 tested, 4% active | aptamer displacement, % at 10 µM;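 active = aptamer displacement above 40%, near three times the noise of non-fluorescent compounds, on plates passing quality checks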;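 also: negative values mostly reflect intrinsic compound fluorescence rather than true enhancement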
# Aptamer quench: fluorescent aptamer quenching in GRK2 counter-screen dose response; shares compounds with GRK2 aptamer HTS; Fluorescent RNA aptamer beads, flow cytometry; stronger effect = higher value; 110 tested, under 10 active; fluorescence change (kMESF span), kMESF (test concentration not listed);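 active = compounds whose bead fluorescence drops by more than 37 kMESF across the dose range, marking them as dye quenchers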
# FAM quench CP1: counter-screen for GRK2 aptamer inhibitors: fluorescent aptamer quenchers; shares compounds with GRK2 aptamer HTS; Carboxyfluorescein RNA aptamer on beads, flow cytometry quenching; stronger effect = lower value; fluorescence response (% of DMSO), % at 10 µM; 2,000 tested, under 10 active; AID 504580;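 active = compounds that quench the bead-bound fluorescent RNA probe, cutting fluorescence to under half of the solvent control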;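 also: counterscreen run without GRK2 so only probe quenching by compound is measured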
# GRK2 confirm 2: human GRK2 inhibition confirmation, cherry pick 2; shares compounds with GRK2 aptamer HTS; bead-bound GRK2, FAM-aptamer displacement, flow cytometry; inhibition of aptamer binding, % at 10 µM; 360 tested, under 10 active;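 active = inhibition of aptamer binding above 40%, about triple the noise seen with nonglowing compounds, on plates passing quality control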;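 also: negative values mostly come from compounds that fluoresce themselves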
# Aptamer quench3: aptamer fluorescence quenching in GRK2 counter-screen dose response; Streptavidin beads, FAM-RNA aptamer fluorescence quenching, flow cytometry; change in fluorescence (kMESF span), kMESF (concentration not given with the values); 25 tested, under 10 active; shares compounds with GRK2 aptamer HTS;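 active = compounds quenching the bead-bound labeled aptamer, with fluorescence dropping by more than 37 kMESF over the dose range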
# FAM quench CP2: aptamer fluorescence quenching in GRK2 counter-screen. 360 tested, under 10 active. AID 588494. fluorescence response vs DMSO, % at 10 µM. carboxyfluorescein RNA aptamer beads, flow cytometry quenching; stronger effect = lower value. shares compounds with GRK2 aptamer HTS;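 active = response vs DMSO under 50%, meaning signal dropped by over half, treated as fluorescence quencher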;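 also: labelled aptamer on streptavidin beads without GRK2 as a quench counter-screen; 100% = bead fluorescence of DMSO wells and lower means quenching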
# FAM quench PS1: counter-screen for GRK2 aptamer binding inhibitors: aptamer fluorescence quenching | shares compounds with GRK2 aptamer HTS | Bead-bound FAM RNA aptamer fluorescence quenching, flow cytometry; stronger effect = lower value | fluorescence ratio to DMSO, % at 11.1 µM | 35 tested, under 10 active | AID 588496;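 active = compounds that dim the fluorescent label, raw bead signal shifting by over 33 units between lowest and highest dose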
# * hit, by the source's call; ? = inconclusive; nt = no result shown. Sampled rows, rich in hits. Any-hit rate of the full collection: about 1.8%.
SMILES,DDE Tn6 FP inh,CAL PDZ FP-1,GRK2 aptamer HTS,ARNT-TACC3 inh,CAL PDZ FP-2,DDE Tn7 FP inh,GRK2 inh confirm,FAM quench CP1,others
Cc1ccccc1NC(=O)COC(=O)CNC(=O)c1sc2ccccc2c1Cl,2,2,7,-2,-1,-7,nt,nt,
O=C([C@@H]1[C@@H](CO)[C@@H]2Cn3c(ccc(-c4cccnc4)c3=O)[C@H]1N2CCC(F)(F)F)N1CCCCC1,nt,nt,nt,-7,nt,nt,nt,nt,
COc1ccc(Cl)cc1-c1nc(SCC(=O)NC(C)C(C)C)n[nH]1 (stereo not drawn),-3,nt,4,-8,-1,-12,nt,nt,
Cc1ccc(N(CC(=O)Nc2ccccc2-c2ccccc2)S(=O)(=O)c2ccccc2)c(C)c1,-3,0,40,nt,-3,2,-3,106,
COc1cc2c(cc1OC)C(C)N(C(C)=O)CC2 (stereo not drawn),-9,4,0,-5,-2,3,nt,nt,
CC(Oc1ccccc1)C(=O)N1CCN(c2ccc(N3CCOCC3)nn2)CC1 (stereo not drawn),11,2,2,2,-2,-9,-1,106,
Cc1cc2ccccc2n1CCNC(=O)C(C)Oc1ccccc1 (stereo not drawn),12,nt,85*,-1,1,-3,28,97,Aptamer quench=-120;FAM quench PS1=101
COc1ccc(CNC(=O)CN2CCN(c3ccc(F)cc3)CC2)cc1,-1,-4,0,4,0,-3,nt,nt,
CCN(CC)c1ccc(NC(=O)CCS(=O)(=O)c2ccc(Br)cc2)c(C)c1,-3,-4,83*,-3,-2,-2,73*,91,Aptamer quench=55*;Aptamer quench3=4.6;FAM quench PS1=98
CCOc1ccc(NC2CCCCC2NS(=O)(=O)c2ccccc2)cc1 (stereo not drawn),0,-2,49*,12,-2,5,1,94,
Cc1ccc(S(=O)(=O)/N=C(\c2ccccc2)N(C)S(=O)(=O)c2ccc(C)cc2)cc1,-7,1,66*,0,-1,-6,-3,96,
C=CCN1C=C2C(=O)C(C)(OC(=O)CCC(=O)OC)C(=O)C=C2C=C1C1CC1 (stereo not drawn),6,-1,0,3,0,-2,nt,nt,
O=c1c2c([N+](=O)[O-])cc([N+](=O)[O-])cc2nc2ccccn12,-2,-1,69*,7,-6,6,-1,98,
CC1CCN(C(C(=O)Nc2ccc3c(c2)OCO3)c2ccccc2)CC1 (stereo not drawn),-8,nt,43*,3,-1,-4,-1,102,
COc1ccc(/C=C/C(=O)N2CCN(c3ccccn3)CC2)cc1OC,3,0,53*,-1,0,1,0,100,
CC(=O)NCCc1nc2ccccc2[nH]1,3,nt,0,-5,-1,-2,nt,nt,
O=C(c1ccccn1)N1C[C@H]2[C@@H](c3ccccc31)[C@H](CO)N2C(=O)c1ccccn1,nt,nt,nt,21,nt,nt,nt,nt,
CCN1/C(=C\C(=S)Nc2ccccc2)Sc2ccccc21,-6,-3,16,2,0,-4,nt,nt,
O=C1c2nccnc2C(=O)N1c1ccc(C(F)(F)F)cc1,5,0,57*,-4,-1,2,-2,102,
O=C(O)c1ccc(-n2cccc2/C=C2/SC(=O)N(CC(=O)N3CCCC3)C2=O)cc1,5,-6,82*,1,-3,5,63*,133,Aptamer quench=16
CO[C@H]1CN(C)C(=O)c2cc(NS(C)(=O)=O)ccc2OC[C@@H](C)N(CCC(F)(F)F)C[C@H]1C,nt,nt,nt,-6,nt,nt,nt,nt,
CN(Cc1nc(-c2ccccc2)no1)C(=O)c1ccc2c(c1)OCO2,9,1,0,-4,-3,2,nt,nt,
CCOC(=O)c1sc(NC(=O)CC)c(C#N)c1C,6,-1,0,-7,-1,-4,nt,nt,
COc1cccc(C(=O)N2C[C@@H]3[C@H](c4ccccc42)[C@H](CO)N3Cc2ccccc2Cl)c1,nt,nt,nt,0,nt,nt,nt,nt,
Cc1ccccc1C(=O)N1CCC(C(=O)NC2CCCCCC2)CC1,-1,-1,3,-4,-2,-5,nt,nt,
SMILES,DDE Tn6 FP inh,CAL PDZ FP-1,GRK2 aptamer HTS,ARNT-TACC3 inh,CAL PDZ FP-2,DDE Tn7 FP inh,GRK2 inh confirm,FAM quench CP1,others
C[C@H](CO)N1C[C@H](C)[C@H](CN(C)C(=O)C2CCC2)Oc2ncc(-c3cccc(C#N)c3)cc2C1=O,nt,nt,nt,-9,nt,nt,nt,nt,
Cc1cccc(NC(=O)CNCC(=O)Nc2cccc(C)c2C)c1C,0,-3,5,11,0,4,nt,nt,
Cc1ccccc1NC(=O)CCS(=O)(=O)c1ccc(Br)cc1,-3,-5,41*,-12,0,4,18,102,Aptamer quench3=-6.9;FAM quench PS1=97
O=C1CC(c2ccc(O)cc2)Oc2ccccc21 (stereo not drawn),1,7,0,-3,-3,1,nt,nt,
CN(C)S(=O)(=O)c1ccc(Nc2nc(C3CC3)nc3c2nnn3Cc2ccccc2Cl)cc1,4,-2,77*,-13,-1,3,nt,nt,GRK2 confirm 2=-30;FAM quench CP2=?
O=C1CC(N2CCN(c3ccccc3)CC2)C(=O)N1c1cccc(Cl)c1 (stereo not drawn),-3,-32,43*,-5,-3,-4,3,96,
CCOc1ccc(CCNC(=O)C2CCCN(S(=O)(=O)N3CC(C)CC(C)C3)C2)cc1OCC (stereo not drawn),4,-2,1,-2,-2,6,nt,nt,
